Laboratory results as given in ChEMBL document CHEMBL4118021, “Studies of TAK1-centered polypharmacology with novel covalent TAK1 inhibitors” (Bioorg Med Chem, 2017).
Calls of active or inactive are those of the source. No cut-off for these calls is given here.

What was measured:
[1] = target: Mitogen-activated protein kinase 3 (Homo sapiens) (UniProt P27361); assay: Inhibition of Erk1 in human SKCO1 cells at 1 uM after 4 hrs using biotin labeled DLKPSNLLINTTCDLK probe by mass-spectrometric analysis relative to control; assay type: cell-based
[2] = target: T1, Dual specificity mitogen-activated protein kinase kinase 5 (Homo sapiens) (UniProt Q13163); assay: Inhibition of MAP2K5 in human SKCO1 cells at 1 uM after 4 hrs using biotin labeled DVKPSNMLVNTR probe by mass-spectrometric analysis relative to control; assay type: cell-based
T1 sequence (whole entry): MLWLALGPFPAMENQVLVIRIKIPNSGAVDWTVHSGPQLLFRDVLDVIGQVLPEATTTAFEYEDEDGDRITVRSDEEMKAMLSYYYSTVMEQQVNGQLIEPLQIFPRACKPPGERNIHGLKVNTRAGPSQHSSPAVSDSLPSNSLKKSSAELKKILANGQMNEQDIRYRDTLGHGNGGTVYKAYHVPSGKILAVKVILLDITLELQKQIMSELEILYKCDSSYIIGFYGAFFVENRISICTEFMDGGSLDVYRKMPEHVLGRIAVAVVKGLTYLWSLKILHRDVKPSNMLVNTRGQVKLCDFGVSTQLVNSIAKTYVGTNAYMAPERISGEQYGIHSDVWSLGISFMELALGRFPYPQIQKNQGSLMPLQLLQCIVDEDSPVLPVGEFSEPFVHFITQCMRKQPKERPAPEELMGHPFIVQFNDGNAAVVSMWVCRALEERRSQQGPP

[3] = target: Inhibitor of nuclear factor kappa-B kinase subunit alpha (Homo sapiens) (UniProt O15111); assay: Inhibition of IKKa in human SKCO1 cells at 1 uM after 4 hrs using biotin labeled DLKPENIVLQDVGGK probe by mass-spectrometric analysis relative to control; assay type: cell-based
[4] = target: Cyclin-dependent kinase 16 (Homo sapiens) (UniProt Q00536); assay: Inhibition of PCTAIRE1 in human SKCO1 cells at 1 uM after 4 hrs using biotin labeled SKLTDNLVALKEIR probe by mass-spectrometric analysis relative to control; assay type: cell-based
How it was run: (§1)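 Live SK-CO-1 cells exposed to compound at 1 μM or DMSO for 4 h (KiNativ). Lysates then labeled with lysine-reactive ATP/ADP-biotin probe, and probe-labeled kinase peptides quantified by mass spectrometry. Percent inhibition of probe-dependent recovery calculated relative to DMSO-treated cells.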

[5] = target: Mitogen-activated protein kinase kinase kinase kinase 5 (Homo sapiens) (UniProt Q9Y4K4); assay: Inhibition of KHS1 in human SKCO1 cells at 1 uM after 4 hrs using biotin labeled NVHTGELAAVKIIK probe by mass-spectrometric analysis relative to control; assay type: cell-based
[6] = target: Mitogen-activated protein kinase 10 (Homo sapiens) (UniProt P53779); assay: Inhibition of JNK3 in human SKCO1 cells at 1 uM after 4 hrs using biotin labeled DLKPSNIVVK probe by mass-spectrometric analysis relative to control; assay type: cell-based
[7] = target: SRSF protein kinase 1 (Homo sapiens) (UniProt Q96SB4); assay: Inhibition of SRPK1 in human SKCO1 cells at 1 uM after 4 hrs using biotin labeled IIHTDIKPENILLSVNEQYIR probe by mass-spectrometric analysis relative to control; assay type: cell-based; how it was run: as §1
[8] = target: T2, Mitogen-activated protein kinase kinase kinase 7 (Homo sapiens, UniProt O43318); assay: Inhibition of TAK1 (unknown origin) by LanthaScreen assay
T2 sequence (O43318 whole entry): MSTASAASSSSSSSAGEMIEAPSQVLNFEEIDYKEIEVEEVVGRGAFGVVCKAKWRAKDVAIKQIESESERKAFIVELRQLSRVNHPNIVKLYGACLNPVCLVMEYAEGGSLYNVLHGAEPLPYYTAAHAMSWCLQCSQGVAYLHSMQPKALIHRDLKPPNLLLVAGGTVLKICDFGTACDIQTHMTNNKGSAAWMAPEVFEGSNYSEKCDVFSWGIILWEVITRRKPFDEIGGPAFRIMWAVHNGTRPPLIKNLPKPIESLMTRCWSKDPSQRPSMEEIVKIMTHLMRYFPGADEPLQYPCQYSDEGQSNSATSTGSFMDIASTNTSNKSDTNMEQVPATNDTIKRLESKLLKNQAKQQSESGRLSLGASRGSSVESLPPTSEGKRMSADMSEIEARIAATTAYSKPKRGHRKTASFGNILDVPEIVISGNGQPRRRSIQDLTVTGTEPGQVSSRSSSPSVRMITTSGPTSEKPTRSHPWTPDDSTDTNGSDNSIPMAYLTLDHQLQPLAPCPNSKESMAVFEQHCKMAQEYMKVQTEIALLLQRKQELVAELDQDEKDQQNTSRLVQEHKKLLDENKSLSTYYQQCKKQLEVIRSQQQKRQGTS

[9] = target: Mitogen-activated protein kinase 14 (Homo sapiens) (UniProt Q16539); assay: Inhibition of p38a in human SKCO1 cells at 1 uM after 4 hrs using biotin labeled DLKPSNLAVNEDCELK probe by mass-spectrometric analysis relative to control; assay type: cell-based; how it was run: as §1
[10] = target: Serine/threonine-protein kinase Nek6 (Homo sapiens) (UniProt Q9HC98); assay: Inhibition of NEK6 in human SKCO1 cells at 1 uM after 4 hrs using biotin labeled TVALKK probe by mass-spectrometric analysis relative to control; assay type: cell-based
[11] = target: Ribosomal protein S6 kinase alpha-1 (Homo sapiens) (UniProt Q15418); assay: Inhibition of RSK1 domain2 in human SKCO1 cells at 1 uM after 4 hrs using biotin labeled DLKPSNILYVDESGNPECLR probe by mass-spectrometric analysis relative to control; assay type: cell-based
[12] = target: Cyclin-dependent kinase 5 (Homo sapiens) (UniProt Q00535); assay: Inhibition of CDK5 in human SKCO1 cells at 1 uM after 4 hrs using biotin labeled DLKPQNLLINR probe by mass-spectrometric analysis relative to control; assay type: cell-based
[13] = Antiproliferative activity against human URMC6 cells harboring wild type KRAS after 72 hrs by CellTiter-Glo assay; assay type: functional, cell-based
[14] = target: Eukaryotic elongation factor 2 kinase (Homo sapiens) (UniProt O00418); assay: Inhibition of eEF2K in human SKCO1 cells at 1 uM after 4 hrs using biotin labeled YIKYNSNSGFVR probe by mass-spectrometric analysis relative to control; assay type: cell-based
[15] = target: Probable ATP-dependent RNA helicase DDX6 (Homo sapiens) (UniProt P26196); assay: Binding affinity to DDX6 in human NCI-H23 cells at 1 uM by mass spectrometry based pull down assay; assay type: cell-based
[16] = target: Peroxiredoxin-4 (Homo sapiens) (UniProt Q13162); assay: Binding affinity to PRDX4 in human NCI-H23 cells at 1 uM by mass spectrometry based pull down assay; assay type: cell-based
[17] = target: Agrin (Homo sapiens) (UniProt O00468); assay: Binding affinity to AGRN in human NCI-H358 cells at 1 uM by mass spectrometry based pull down assay; assay type: cell-based
How it was run: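 NCI-H23 or NCI-H358 cells were grown and lysed. Lysates were incubated overnight at 4 °C with 1 μM biotinylated covalent probe or DMSO, then pulled down on streptavidin beads. Proteins were run on polyacrylamide gels and stained with Coomassie. Bands were excised, digested and identified by mass spectrometry.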

[18] = target: Protein arginine N-methyltransferase 5 (Homo sapiens) (UniProt O14744); assay: Binding affinity to PRMT5 in human NCI-H358 cells at 1 uM by mass spectrometry based pull down assay; assay type: cell-based

Chain of SRSF protein kinase 1 (Homo sapiens) (Q96SB4 whole entry): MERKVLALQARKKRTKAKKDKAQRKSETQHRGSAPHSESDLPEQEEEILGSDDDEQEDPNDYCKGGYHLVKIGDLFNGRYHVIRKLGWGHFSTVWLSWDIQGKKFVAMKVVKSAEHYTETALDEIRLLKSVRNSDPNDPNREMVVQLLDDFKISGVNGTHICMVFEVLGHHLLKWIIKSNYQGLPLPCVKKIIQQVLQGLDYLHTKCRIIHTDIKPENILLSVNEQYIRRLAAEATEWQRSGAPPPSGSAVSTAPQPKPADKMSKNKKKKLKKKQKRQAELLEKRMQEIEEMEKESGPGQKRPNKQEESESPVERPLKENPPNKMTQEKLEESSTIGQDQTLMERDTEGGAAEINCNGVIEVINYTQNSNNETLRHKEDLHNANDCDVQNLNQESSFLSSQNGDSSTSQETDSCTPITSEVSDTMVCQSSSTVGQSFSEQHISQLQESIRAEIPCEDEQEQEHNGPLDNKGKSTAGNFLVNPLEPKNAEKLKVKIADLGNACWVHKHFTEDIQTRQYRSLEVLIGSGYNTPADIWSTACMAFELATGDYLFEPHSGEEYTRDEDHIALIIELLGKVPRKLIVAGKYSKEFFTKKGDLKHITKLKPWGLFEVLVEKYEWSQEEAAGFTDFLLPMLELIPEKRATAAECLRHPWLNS
Chain of Cyclin-dependent kinase 16 (Homo sapiens) (Q00536 whole entry): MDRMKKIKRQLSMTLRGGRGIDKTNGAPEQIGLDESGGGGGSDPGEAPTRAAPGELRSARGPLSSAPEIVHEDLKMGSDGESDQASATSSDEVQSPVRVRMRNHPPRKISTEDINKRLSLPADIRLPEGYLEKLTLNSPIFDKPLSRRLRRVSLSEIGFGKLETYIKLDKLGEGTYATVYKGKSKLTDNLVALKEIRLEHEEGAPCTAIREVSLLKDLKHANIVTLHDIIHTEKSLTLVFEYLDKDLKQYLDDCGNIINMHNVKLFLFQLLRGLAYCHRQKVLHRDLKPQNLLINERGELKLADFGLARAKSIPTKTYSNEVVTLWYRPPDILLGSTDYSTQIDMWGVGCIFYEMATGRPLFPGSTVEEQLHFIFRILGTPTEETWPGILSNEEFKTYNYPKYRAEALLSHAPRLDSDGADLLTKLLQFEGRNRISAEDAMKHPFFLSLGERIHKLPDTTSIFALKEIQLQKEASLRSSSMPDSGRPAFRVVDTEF
Chain of Serine/threonine-protein kinase Nek6 (Homo sapiens) (Q9HC98 whole entry, the tested form may be a part): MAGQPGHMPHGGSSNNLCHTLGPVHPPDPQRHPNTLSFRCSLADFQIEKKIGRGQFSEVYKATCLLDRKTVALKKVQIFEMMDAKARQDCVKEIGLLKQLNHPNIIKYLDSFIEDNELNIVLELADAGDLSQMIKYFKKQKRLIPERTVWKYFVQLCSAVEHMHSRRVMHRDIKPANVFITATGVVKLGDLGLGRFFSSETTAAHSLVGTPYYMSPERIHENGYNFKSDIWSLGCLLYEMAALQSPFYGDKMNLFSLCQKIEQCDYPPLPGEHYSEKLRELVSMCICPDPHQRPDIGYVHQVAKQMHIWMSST
Chain of Ribosomal protein S6 kinase alpha-1 (Homo sapiens) (Q15418 whole entry, the tested form may be a part): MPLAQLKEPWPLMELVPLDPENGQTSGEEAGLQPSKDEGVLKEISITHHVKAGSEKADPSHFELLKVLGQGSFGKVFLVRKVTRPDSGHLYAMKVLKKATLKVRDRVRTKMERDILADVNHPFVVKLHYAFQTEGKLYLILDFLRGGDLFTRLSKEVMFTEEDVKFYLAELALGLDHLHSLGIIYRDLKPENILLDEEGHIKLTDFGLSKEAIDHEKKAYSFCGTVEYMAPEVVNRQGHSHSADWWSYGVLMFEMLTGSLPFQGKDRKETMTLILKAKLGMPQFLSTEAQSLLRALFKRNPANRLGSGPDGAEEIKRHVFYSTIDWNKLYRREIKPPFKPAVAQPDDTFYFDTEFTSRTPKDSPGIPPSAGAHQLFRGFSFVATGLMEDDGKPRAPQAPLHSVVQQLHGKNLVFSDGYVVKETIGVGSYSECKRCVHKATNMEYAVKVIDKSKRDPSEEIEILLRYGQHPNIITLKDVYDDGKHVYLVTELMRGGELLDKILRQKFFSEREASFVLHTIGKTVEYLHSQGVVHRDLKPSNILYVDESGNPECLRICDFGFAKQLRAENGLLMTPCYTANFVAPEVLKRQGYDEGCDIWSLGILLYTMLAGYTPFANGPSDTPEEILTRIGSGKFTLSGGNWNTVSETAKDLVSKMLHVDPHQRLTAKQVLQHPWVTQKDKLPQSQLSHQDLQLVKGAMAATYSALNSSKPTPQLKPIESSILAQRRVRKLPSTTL
Chain of Mitogen-activated protein kinase 14 (Homo sapiens) (Q16539 whole entry): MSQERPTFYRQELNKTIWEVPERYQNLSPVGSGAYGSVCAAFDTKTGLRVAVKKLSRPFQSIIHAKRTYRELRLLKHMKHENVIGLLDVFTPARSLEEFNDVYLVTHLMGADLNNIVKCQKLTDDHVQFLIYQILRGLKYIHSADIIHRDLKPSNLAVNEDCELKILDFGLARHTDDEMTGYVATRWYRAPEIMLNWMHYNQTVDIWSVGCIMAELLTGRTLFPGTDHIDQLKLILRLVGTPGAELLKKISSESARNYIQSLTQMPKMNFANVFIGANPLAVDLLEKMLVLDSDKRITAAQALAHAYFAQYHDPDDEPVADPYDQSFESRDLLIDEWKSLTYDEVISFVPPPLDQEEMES
Chain of Mitogen-activated protein kinase kinase kinase kinase 5 (Homo sapiens) (Q9Y4K4 whole entry, looked up): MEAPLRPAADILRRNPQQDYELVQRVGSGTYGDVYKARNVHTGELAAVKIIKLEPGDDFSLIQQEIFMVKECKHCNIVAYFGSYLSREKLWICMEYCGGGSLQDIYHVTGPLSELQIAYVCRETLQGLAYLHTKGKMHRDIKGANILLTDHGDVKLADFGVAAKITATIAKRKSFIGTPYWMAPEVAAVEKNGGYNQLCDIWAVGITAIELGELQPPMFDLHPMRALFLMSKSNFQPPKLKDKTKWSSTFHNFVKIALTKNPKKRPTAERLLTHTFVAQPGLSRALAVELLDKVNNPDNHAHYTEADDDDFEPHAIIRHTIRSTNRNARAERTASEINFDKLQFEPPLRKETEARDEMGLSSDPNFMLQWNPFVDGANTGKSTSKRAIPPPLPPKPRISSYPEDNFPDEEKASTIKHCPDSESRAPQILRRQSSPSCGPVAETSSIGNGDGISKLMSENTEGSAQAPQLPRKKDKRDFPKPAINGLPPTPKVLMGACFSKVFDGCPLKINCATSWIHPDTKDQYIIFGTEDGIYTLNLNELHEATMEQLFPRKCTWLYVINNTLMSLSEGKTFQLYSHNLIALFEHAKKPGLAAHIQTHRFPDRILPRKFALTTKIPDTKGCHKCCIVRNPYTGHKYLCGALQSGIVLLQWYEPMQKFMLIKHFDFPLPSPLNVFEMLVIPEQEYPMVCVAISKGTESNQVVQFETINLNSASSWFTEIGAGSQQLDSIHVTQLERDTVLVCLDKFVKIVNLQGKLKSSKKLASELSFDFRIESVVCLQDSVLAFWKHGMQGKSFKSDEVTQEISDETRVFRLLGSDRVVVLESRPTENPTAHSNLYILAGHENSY
Chain of Mitogen-activated protein kinase 3 (Homo sapiens) (P27361 whole entry): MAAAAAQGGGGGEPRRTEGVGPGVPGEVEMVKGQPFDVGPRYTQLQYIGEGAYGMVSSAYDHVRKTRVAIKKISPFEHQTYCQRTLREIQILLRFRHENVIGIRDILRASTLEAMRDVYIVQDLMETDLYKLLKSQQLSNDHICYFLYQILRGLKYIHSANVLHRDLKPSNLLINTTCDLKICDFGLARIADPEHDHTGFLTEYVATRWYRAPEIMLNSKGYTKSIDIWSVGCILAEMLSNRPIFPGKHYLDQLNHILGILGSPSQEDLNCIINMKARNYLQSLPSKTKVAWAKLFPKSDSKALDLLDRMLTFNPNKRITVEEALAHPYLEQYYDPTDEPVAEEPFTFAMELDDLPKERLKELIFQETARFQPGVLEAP
Chain of Eukaryotic elongation factor 2 kinase (Homo sapiens) (O00418 whole entry): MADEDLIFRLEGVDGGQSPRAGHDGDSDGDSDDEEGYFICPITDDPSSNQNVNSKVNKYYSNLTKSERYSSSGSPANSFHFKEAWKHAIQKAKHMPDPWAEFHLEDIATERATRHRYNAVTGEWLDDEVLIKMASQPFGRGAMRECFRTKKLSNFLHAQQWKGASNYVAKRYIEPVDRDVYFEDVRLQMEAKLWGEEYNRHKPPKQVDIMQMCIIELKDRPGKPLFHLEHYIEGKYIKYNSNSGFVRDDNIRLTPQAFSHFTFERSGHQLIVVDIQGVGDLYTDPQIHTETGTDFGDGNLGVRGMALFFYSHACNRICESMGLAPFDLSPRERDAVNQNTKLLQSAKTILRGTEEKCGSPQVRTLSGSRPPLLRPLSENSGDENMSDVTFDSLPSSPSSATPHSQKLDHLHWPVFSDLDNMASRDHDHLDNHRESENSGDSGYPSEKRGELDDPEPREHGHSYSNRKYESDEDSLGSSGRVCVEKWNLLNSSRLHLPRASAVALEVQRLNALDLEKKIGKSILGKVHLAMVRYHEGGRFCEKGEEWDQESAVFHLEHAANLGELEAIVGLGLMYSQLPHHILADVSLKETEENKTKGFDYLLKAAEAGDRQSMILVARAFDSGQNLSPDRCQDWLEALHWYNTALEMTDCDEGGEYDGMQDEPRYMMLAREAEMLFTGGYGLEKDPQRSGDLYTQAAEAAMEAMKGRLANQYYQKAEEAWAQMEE
Chain of Mitogen-activated protein kinase 10 (Homo sapiens) (P53779 whole entry): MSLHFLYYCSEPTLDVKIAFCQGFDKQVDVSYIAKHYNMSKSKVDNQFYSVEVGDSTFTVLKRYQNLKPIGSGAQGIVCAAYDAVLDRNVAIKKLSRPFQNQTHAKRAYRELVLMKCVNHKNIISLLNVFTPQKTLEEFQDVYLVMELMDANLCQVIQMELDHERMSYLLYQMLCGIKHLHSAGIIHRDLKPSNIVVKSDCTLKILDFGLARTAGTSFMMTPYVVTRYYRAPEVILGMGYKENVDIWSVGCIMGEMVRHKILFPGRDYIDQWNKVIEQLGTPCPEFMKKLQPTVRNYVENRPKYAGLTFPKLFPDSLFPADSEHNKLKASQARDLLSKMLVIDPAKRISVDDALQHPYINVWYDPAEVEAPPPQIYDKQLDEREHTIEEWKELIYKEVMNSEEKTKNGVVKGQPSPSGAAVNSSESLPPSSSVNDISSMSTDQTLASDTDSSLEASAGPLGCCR

SMILES | inhibition [1] | inhibition [2] | inhibition [3] | inhibition [4] | inhibition [5] | inhibition [6] | inhibition [7] | IC50 [8] | inhibition [9] | inhibition [10] | inhibition [11] | inhibition [12] | IC50 [13] | inhibition [14] | Activity [15] | Activity [16] | Activity [17] | Activity [18]
C=CC(=O)Nc1ccccc1Nc1nc(Nc2ccc(N3CCN(C)CC3)cc2)ncc1Cl | 5.2% | 38.1% | 4.9% | -8% | 14.8% | 70% | 2.9% | 0.05 µM | -7.7% | – | – | – | – | – | – | – | – | –
COc1cc(O)c2c(c1)/C=C/C[C@H](O)[C@H](O)C(=O)/C=C\C[C@H](C)OC2=O | – | 86.8% | – | – | – | – | – | – | – | -9.7% | 6.4% | 2.1% | 1.45 µM | -7.7% | – | – | – | –
C=CC(=O)Nc1ccccc1Nc1nc(Nc2ccc(N3CCN(CCOCCOCCOCCNC(=O)CCCC[C@@H]4SC[C@@H]5NC(=O)N[C@@H]54)CC3)cc2)ncc1Cl | – | – | – | – | – | – | – | – | – | – | – | – | – | – | Active | Active | Active | Active
C=CC(=O)Nc1ccccc1Oc1nc(Nc2cnn(CCOC)c2)ncc1Cl | 42.7% | – | 8.1% | -5.2% | -4.6% | 0.8% | -6.1% | 0.0024 µM | -3.3% | -9.9% | 12.8% | 4.2% | 2.62 µM | 6.7% | – | – | – | –
